Reference: publication PMC3921891 (European journal of pharmacology, 2010)
“Also recorded” adds a separate entry of the source. Like-named read-outs stand apart in the source and are kept apart here. Marks after values point to notes of the source that are not given here.

Assays:
[1] = tested on: EGF receptor in NCI-H1299 cells transfected with NMB receptor; assay type: cell-based, human; conditions: for effect of PP2 / GM6001 on NMB-induced EGF receptor transactivation: 10 µM inhibitor, densitometry of 3 experiments (Fig. 3B, C)
Outline: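 NCI-H1299 cells expressing transfected NMB receptor, grown to a monolayer, held in SIT medium 3 h. Inhibitors were added 30 min before stimulation with 0.1 µM NMB or BA1 for 2 min. Cells were lysed. 400 µg protein was immunoprecipitated overnight at 4°C with anti-phosphotyrosine, run on 4–20% SDS-PAGE and blotted with anti-EGF receptor. Alternatively, 20 µg extract was probed with anti-PY1068-EGF receptor. Detection was by ECL with densitometry.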

[2] = tested on: TGFα release from NCI-H1299 cells; assay: TGFα release, TGFα immunoassay; assay type: cell-based, human; conditions: inhibitor pretreatment, NMB 100 nM
[3] = tested on: reactive oxygen species in NCI-H1299 cells; assay: Reactive oxygen species; assay type: cell-based, human; conditions: for effect on BA1-induced reactive oxygen species / effect on basal reactive oxygen species: PP2 10 µM, GM6001 10 µM; for effect on BA1-induced reactive oxygen species / effect on H2O2-induced reactive oxygen species: NAC (5 mM), data not shown; for % Fluorescence Intensity, inhibitor alone (basal): PP2 10 µM or GM6001 (10 µM); for effect on basal reactive oxygen species: inhibitor alone
[4] = tested on: EGF receptor in NCI-H1299 cells; assay: EGF receptor tyrosine phosphorylation, Western blot, NCI-H1299 cells; assay type: cell-based, human
[5] = tested on: ERK (p42/p44 MAP kinase) in NCI-H1299 cells transfected with NMB receptor; assay: ERK tyrosine phosphorylation, Western blot; assay type: cell-based, human; conditions: abstract statement
Outline: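 Monolayers of NCI-H1299 cells with transfected NMB receptor were held in SIT medium 3 h. Inhibitors or anti-growth-factor antibodies (5 µg/ml) were given for 30 min, then 0.1 µM NMB or BA1 for 2 min. Lysate (20 µg) was run on 4–20% gels and blotted with anti-phospho-ERK, with anti-ERK or anti-tubulin as loading controls. Detection was by ECL with densitometry.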

[6] = tested on: GRP receptor; conditions: ref Jensen et al., 2008; Ashwood et al., 1998; cited from earlier work
[7] = tested on: NMB receptor; conditions: ref Jensen et al., 2008; Ashwood et al., 1998; cited from earlier work
[8] = tested on: NCI-H1299 cells; assay: MTT proliferation assay, NCI-H1299; assay type: cell-based, human
[9] = tested on: NCI-H1299 cells; assay: Clonogenic assay, NCI-H1299; assay type: cell-based, human
[10] = tested on: lung cancer cells; conditions: in vitro; ref Witta et al., 2006; Ono et al., 2004; Janmaat et al., 2003; cited from earlier work
[11] = tested on: NSCLC patients; conditions: particularly a subgroup with EGF receptor mutations; no reference given; cited from earlier work
[12] = Tiron 5 mM, None = 100 ± 7, mean ± S.D. of 6 determinations

CNC(=O)[C@H](Cc1c[nH]c2ccccc12)NC(=O)[C@@H](CC(=O)NO)CC(C)C [GM6001, (R)-N4-Hydroxy-N1-[(S)-2-(1H–indol-3-yl)-1-methylcarbamoyl-ethyl]-2-isobutyl-succinamide]
effect of PP2 / GM6001 on NMB-induced EGF receptor transactivation [1]: markedly inhibited
effect of PP2 / GM6001 on NMB-induced EGF receptor transactivation ([1]; listed as GM60001): reduced significantly
effect on NMB-induced TGFα secretion [2]: reversed
effect on BA1-induced reactive oxygen species [3]: inhibited the increase in reactive oxygen species
% Fluorescence Intensity, inhibitor alone (basal) [3, 12]: 94 ± 4%
effect on basal reactive oxygen species ([3]; Tiron 5 mM): had little effect

COc1cc2ncnc(Nc3cccc(Cl)c3)c2cc1OC [AG1478, N-(3-Chlorophenyl)-6,7-dimethoxy-4-quinazolinamine]
effect on NMB-induced EGF receptor tyrosine phosphorylation ([4]; AG1478 10 µg/ml, data not shown): inhibited
effect on EGF receptor transactivation or ERK tyrosine phosphorylation caused by NMB-like peptides [5]: inhibited

COc1ccc(C2(CNC(=O)[C@](C)(Cc3c[nH]c4ccccc34)NC(=O)Nc3ccc([N+](=O)[O-])cc3)CCCCC2)nc1 [PD176252]
affinity for GRP receptor [6]: high affinity
affinity for NMB receptor [7]: high affinity

OO [H2O2]
generation of reactive oxygen species ([3]; BA1 0.1 µM, NMB 0.1 µM or H2O2 10 µM): significantly increased
% Fluorescence Intensity, stimulus alone ([3]; NMB 0.1 µM, H2O2 10 µM or BA1 0.1 µM, 2 hour, None = 100 ± 7, mean ± S.D. of 6 determinations, P < 0.01): 589 ± 60 ^b %

CC(=O)N[C@@H](CS)C(=O)O [NAC, N-acetylcysteine]
effect of NAC on NMB-induced EGF receptor tyrosine phosphorylation ([1]; 5 mM NAC pretreatment, NMB 0.1 µM, 4 experiments (Fig. 4A, B)): inhibited
effect on BA1-induced reactive oxygen species [3]: reduced
effect on H2O2-induced reactive oxygen species ([3]; Tiron 5 mM): reduced

C[C@@](Cc1c[nH]c2ccccc12)(NC(=O)Nc1ccc([N+](=O)[O-])cc1)C(=O)NCC1(c2ccccn2)CCCCC1 [PD168368]
effect on BA1-induced EGF receptor tyrosine phosphorylation ([1]; 1 µM antagonist, 30 min pretreatment, 100 nM BA1, 4 experiments (Fig. 1D)): significantly reversed
effect on NMB-induced EGF receptor transactivation ([1]; data not shown): antagonized the ability of NMB to cause EGF receptor transactivation
effect on EGF receptor transactivation or ERK tyrosine phosphorylation caused by NMB-like peptides [5]: inhibited
effect of 3 µM PD168368 on the gefitinib dose response curve ([8]; 3 µM PD168368, relative to no additions): shifted to the left
effect of PD168368 alone on proliferation ([8]; PD168368 alone, mean of 8 determinations (Fig. 5A)): inhibited the proliferation of NCI-H1299 cells in a dose-dependent manner
effect of PD168368 on the gefitinib dose-response curve ([8]; increasing concentrations of PD168368 with gefitinib (Fig. 5A)): progressive shift to the left of the gefitinib dose-response curve
effect on colony formation ([9]; 0.3 µM PD168368, 2 weeks (Fig. 5B2)): had little effect on colony formation

COc1cc2ncnc(Nc3ccc(F)c(Cl)c3)c2cc1OCCCN1CCOCC1 [gefitinib]
effect on EGF receptor transactivation or ERK tyrosine phosphorylation caused by NMB-like peptides [5]: inhibited
effect on proliferation at 1 and 3 µg/ml ([8]; gefitinib 1 and 3 µg/ml): having no effect
effect on colony number and size ([9]; 1 µg/ml gefitinib, 2 weeks (Fig. 5B3)): slightly reduced colony number and size
variation of sensitivity of lung cancer cells to gefitinib [10]: up to 2700 fold
NSCLC patients responding [11]: 10%

O=S(=O)(O)c1cc(O)c(O)c(S(=O)(=O)O)c1 [Tiron]
effect of Tiron on NMB-induced EGF receptor transactivation ([1]; 10 mM Tiron (Fig. 4D)): significantly inhibited
effect of Tiron on NMB-induced EGF receptor transactivation ([1]; 0.1 or 1 mM Tiron (Fig. 4C, D)): had little effect
effect of Tiron on NMB-induced EGF receptor transactivation, dose dependence ([1]; 0.1 to 10 mM Tiron (Fig. 4C)): inhibited in a dose-dependent manner
effect on NMB-induced reactive oxygen species ([3]; Tiron 5 mM): greatly reduced
% Fluorescence Intensity, inhibitor + H2O2 ([3]; Tiron 5 mM 30 min prior to H2O2 10 µM, 2 hour, mean ± S.D. of 6 determinations, P < 0.01): 200 ± 14 ^b %
% Fluorescence Intensity, inhibitor + NMB ([3]; Tiron 5 mM 30 min prior to NMB 0.1 µM, 2 hour, mean ± S.D. of 6 determinations): 92 ± 9%
% Fluorescence Intensity, inhibitor alone (basal) [3, 12]: 82 ± 11%
effect on H2O2-induced reactive oxygen species ([3]; Tiron 5 mM): greatly reduced
effect on basal reactive oxygen species ([3]; Tiron 5 mM): had little effect

COc1cc2ncnc(Nc3ccc(Oc4ccccc4)cc3)c2cc1OC [PP2, 4-(4’-Phenoxyanilino)-6,7-dimethoxyquinzoline,6,7-Dimethoxy-N(4-phenoxyphenyl)-4-quinazolinamine]
effect of PP2 / GM6001 on NMB-induced EGF receptor transactivation [1]: markedly inhibited; also recorded: reduced significantly
effect on NMB-induced TGFα secretion [2]: reversed
effect on BA1-induced reactive oxygen species [3]: inhibited the increase in reactive oxygen species
% Fluorescence Intensity, inhibitor alone (basal) [3, 12]: 93 ± 5%
effect on basal reactive oxygen species ([3]; Tiron 5 mM): had little effect

bombesin
tyrosine phosphorylation of the 170 kDa EGF receptor ([4]; native NCI-H1299 cells, 0.1 µM (Fig. 1A)): caused tyrosine phosphorylation of the 170 kDa EGF receptor
increase in EGF receptor tyrosine phosphorylation ([4]; native NCI-H1299 cells, 0.1 µM, 2 min, densitometry analysis of 4 experiments (Fig. 1B)): 1.4 fold
